Rows were chosen to be rich in hits. Some 2.3% of all compounds tested hit in one or more screens of this group.
Env fusion inh – inhibitors of HIV-1 Env-driven cell-cell fusion, primary screen, HeLa-JRFL effector, CEM21 target cells, luciferase. inhibition, % at 12.3 µM. 360,000 tested, 1.1% active;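 active = mean replicate inhibition score of at least 50 and every replicate individually at or above 50; inconclusive = only one of the two criteria met; inactive = mean below 50 and not all replicates reaching 50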;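 also: 0% = plate neutral controls and 100% = maraviroc near 300 nM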
FN deposit inh – inhibitors of fibronectin matrix deposition, primary screen, AH1F cells, Alexa488-fibronectin fluorescence, plate reader; 350,000 tested, 0.086% active; AH1F fibroblasts, overnight; AID 743247, 2014; inhibition, % at 12.6 µM;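 active = mean inhibition across replicates of 30% or more, regardless of how many single replicates reach that level; inconclusive = mean under 30% yet at least half of replicates reach 30%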;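 also: positive control wells lacked labelled fibronectin entirely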
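Schedule: 1 h cell adhesion before compound, then overnight fibronectin incubation; test system: AH1F fibroblast monolayer depositing Alexa488-labelled fibronectin into matrix; quantity: 10000 AH1F cells per well; probe or stimulus: fluorescent fibronectin at 24 nM final; signal: fluorescence, ex 485 nm, em 525 nm; evaluation: percent inhibition as loss of matrix-bound fibronectin fluorescence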
PGC1a acetyl inh – inhibitors of PGC1a acetylation signal, primary screen, cell-based, U2OS, AlphaScreen, inhibitor mode. AlphaScreen anti-acetyl-lysine; with virally co-expressed GCN5 acetyltransferase. inhibition, % at 15.6 µM. 350,000 tested, 0.17% active;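 active = every replicate shows inhibition of at least 40%; inconclusive = mean inhibition at least 40% but some replicate below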;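 also: 0% = neutral control wells and 100% = positive control wells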
EWS-Fli inh – EWS/Fli-driven NR0B1 reporter inhibitors, primary screen, A673 cells, NR0B1 luciferase, luminescence, MLPCN library; viability-normalised; inhibition, % at 12.6 µM; 350,000 tested, 0.67% active;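 active = mean inhibition of at least 50% after viability correction, with every replicate also passing that limit; inconclusive = mean reaches 50% but only one of two replicates passes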;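 also: firefly luciferase signal divided by Alamar Blue viability fluorescence both relative to DMSO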
PAX8 reporter – inhibitors of PAX8-driven TPO luciferase reporter, primary screen, RMG-I cells, single concentration | inhibition, % at 12.6 µM | SteadyGlo, 24 h | 360,000 tested, 1.2% active | AID 652154, 2013;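 active = mean replicate inhibition at least 60% with every replicate also reaching 60%; inconclusive = only one of the two criteria is met; inactive = mean below 60% and not all replicates reaching 60%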;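 also: luciferase light reporting Pax8 driven TPO promoter activity; plate controls were median of neutral control wells for no effect and mitoxantrone controls for full effect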
F508del corr – F508del CFTR correction, initial screen, CFBE line, single point; CFBE cells, YFP halide quenching; stimulated with forskolin plus potentiator P3; % fluorescence drop versus neutral controls; activity (quench increase), % at 7.58 µM; 350,000 tested, 0.36% active; AID 720511, 2013;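 active = mean added fluorescence quench of at least 8% versus neutral control, with both replicates also reaching 8%; inconclusive = only one of the mean or replicate conditions met; inactive = mean below 8% and not both replicates reaching 8%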;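 also: cells transiently co-express mutant CFTR-F508del with the halide-sensitive YFP; corrector assay measuring rescue of mutant channel to the surface after 24 h compound exposure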
DNA binding – DNA binders by acridine orange displacement, dose response, counter-screen for EWS/Fli inhibitor project, biochemical, fluorescence polarization, cherry-pick. shares compounds with EWS-Fli inh. salmon sperm DNA acridine orange fluorescence polarization. AC35, µM (top dose mostly 68 µM), inactives show at the highest dose activity change, negative = DNA binding. 640 tested, 2% active. AID 720586, 2013;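 active = fitted curve reaches a 35% signal fall AC35 below twice the sample's top valid tested dose, actives reach about 48 µM in these data; inactive = the rest, including activity in the rising direction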;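 also: lower polarization ratio signals compound binding to DNA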
An asterisk follows results filed as active; i = inactive; ? = inconclusive; nt = no result given; ! = a repeat was not active; [ ] = dose if it differs, or a comment.

SMILES | Env fusion inh | FN deposit inh | PGC1a acetyl inh | EWS-Fli inh | PAX8 reporter | F508del corr | DNA binding
CC(C)CN(C(=O)CN1CCOCC1)c1c(N)n(CC(C)C)c(=O)[nH]c1=O | -4.7 | -6.4 | 12.2 | 61.0* | 9.0 | nt | -11.7%
CCS(=O)(=O)N1Cc2ccccc2CC1C(=O)Nc1nnc(SCc2ccc(C#N)cc2)s1 (stereo not drawn) | -9.6 | nt | nt | 65.9* | -11.4 | nt | -1.4%
O=C(C[C@@H]1CC[C@@H]2[C@H](COC[C@@H](O)CN2C(=O)c2cnccn2)O1)NCc1ccccc1 | nt | 2.9 | 2.9 | 6.5 | -3.1 | -1.5 | nt
CC(C)(C)c1ccc(Cn2c(=O)cnc3ccccc32)cc1 | 39.2 | -2.2 | -5.8 | 78.3* | 27.1 | -0.1 | -12.8%
CC(C)NC(=O)N1CC2(C1)[C@@H](c1ccccc1)[C@H](CO)N2C(=O)C1CC1 | nt | -0.1 | nt | -0.2 | nt | -0.2 | nt
CN1C(=O)c2cc(NC(=O)c3ccc(C(F)(F)F)cc3)ccc2OC[C@@H]2O[C@@H](CC(=O)NC3Cc4ccccc4C3)CC[C@H]21 | -87.6[16.7 µM] | -7.1 | 3.5 | 54.0* | 38.9 | 1.7 | -0.5%
CCCn1c2ccccc2c2nc3ccccc3nc21 | -259.5 | 7.8 | 1.1 | nt | -51.0 | nt | nt
CCCC(=O)Nc1ccc2c(c1)C(=O)N(C)C[C@@H](OC)[C@H](C)CN(C(=O)c1ccccc1F)[C@H](C)CO2 | 6.7[16.7 µM] | -451.7 | -0.4 | 2.0 | nt | -0.6 | nt
CN1C(=O)c2cc(NC(=O)c3ccc(Cl)cc3)ccc2OC[C@@H]2O[C@@H](CC(=O)NCc3cccc(F)c3)CC[C@@H]21 | nt | -5.4 | -10.3 | 23.2 | 29.6 | -4.5 | nt
COC(=O)c1cccc(NC(=O)NC(=O)c2ccccc2Cl)c1 | 42.6 | -6.5 | nt | 85.6* | 29.6 | 3.1 | -13.2%
Cc1ccc(S(=O)(=O)N(C)C[C@@H]2Oc3ccc(NC(=O)CCCCCC(=O)Nc4ccccc4N)cc3CC(=O)N([C@@H](C)CO)C[C@@H]2C)cc1 | 23.8[16.7 µM] | nt | -8.6 | 55.8* | 19.5 | 2.2 | -3.5%[56 µM]
O=C(C[C@@H]1C[C@H]2c3cc(NS(=O)(=O)c4ccc(F)cc4)ccc3O[C@H]2[C@H](CO)O1)NCc1ccc(-c2ccccc2)cc1 | -170.5[16.7 µM] | 5.7 | -26.8 | 56.0* | 88.0* | -4.6 | -0.1%
COC(=O)C[C@@H]1CC[C@@H]2[C@H](COc3ccc(NC(=O)NCc4ccccc4)cc3C(=O)N2C)O1 | 6.5[16.7 µM] | -18.0 | -2.4 | 1.1 | -19.8 | -0.8 | nt
CCCCn1c2c(c(=N)c3ccccc31)CCC2 | 1.2 | -0.5 | nt | 19.9 | 33.1 | -0.1 | nt
C[C@@H]1CN([C@H](C)CO)C(=O)c2cc(NC(=O)C3CCCCC3)ccc2O[C@@H](C)CCCCO[C@H]1CN(C)Cc1ccncc1 | 3.7[16.7 µM] | nt | 10.5 | 2.1 | 7.8 | -0.5 | nt
O=C(NCc1ccc(F)cc1)c1noc2c1CCCC2 | nt | nt | nt | -25.7 | nt | -2.5 | nt
O=C(Cc1ccccn1)N1CC(=O)N2[C@@H](CO)[C@H](c3ccc(C#CC4CCCCC4)cc3)[C@@H]2C1 | nt | -8.1 | 2.7 | 2.0 | 1.3 | 2.1 | nt
CN(C[C@H]1N[C@@H](CO)[C@@H]1c1ccc(C2=CCCC2)cc1)C(=O)c1ccc(F)cc1 | nt | -25.5 | 78.8* | 73.4* | 107.7* | 6.2 | -14.2%
COC(=O)C[C@H]1CC[C@H]2[C@@H](COc3ccc(NC(=O)Nc4cccc(Cl)c4)cc3C(=O)N2C)O1 | 3.3[16.7 µM] | -5.2 | 6.8 | 60.4* | 22.7 | 1.1 | 4.9%
Cc1ccc(NC(=O)CCNS(=O)(=O)c2cc(Br)cnc2N)cc1Cl | 31.8 | 8.7 | -2.8 | nt | 25.5 | nt | nt
C[C@@H]1CN([C@H](C)CO)C(=O)c2ccccc2-c2ccccc2CO[C@H]1CN(C)C(=O)Nc1cccc(Cl)c1Cl | nt | 15.8 | nt | nt | nt | nt | nt
COc1ccc(NC(=O)c2cc(S(=O)(=O)N3CCCCC3)ccc2C)cc1S(=O)(=O)N1CCOCC1 | 23.6 | -0.3 | 0.1 | 9.8 | -3.1 | -1.2 | nt
C[C@H](CO)N1C[C@H](C)[C@@H](CN(C)Cc2ccc(Oc3ccccc3)cc2)Oc2ccc(NS(=O)(=O)c3ccc(Cl)cc3)cc2CC1=O | 12.2[16.7 µM] | 16.8 | 0.8 | 57.1* | 100.9* | 4.6 | -4.0%
CCOC(=O)CS(=O)(=O)c1nc(-c2ccc(F)cc2)cc(C(F)(F)F)n1 | nt | nt | 26.5 | nt | nt | nt | nt
O=C(CCCCl)Nc1nc(-c2ccc3c(c2)OCCO3)cs1 | -44.0 | -3.8 | 1.8 | 57.1* | -255.3 | 1.2 | -5.3%
SMILES | Env fusion inh | FN deposit inh | PGC1a acetyl inh | EWS-Fli inh | PAX8 reporter | F508del corr | DNA binding
Nc1ncn([C@@H]2O[C@H](CO)[C@@H](O)[C@H]2O)c(=O)n1 | -385.0 | -0.4 | -2.4 | 62.2* | 21.1 | -2.2 | 8.2%
CCCC#Cc1ccc(CC[C@H]2O[C@H]3CC[C@@H](CO)O[C@H]3C[C@H]2NC(=O)c2cnccn2)cc1 | nt | nt | 0.2 | nt | -10.2 | -1.5 | nt
COC(=O)[C@]1(Cc2ccccc2)N=C(c2ccc(OCCCO)cc2)O[C@@H]1c1ccccc1N=[N+]=[N-] | 30.1[16.7 µM] | nt | nt | -59.7 | 51.3 | 0.4 | nt
CC(C)Oc1ccc(Br)cc1C(=O)N/N=C/c1c[nH]c2ccccc12 | 13.1 | 0.2 | 2.7 | 53.3* | -13.7 | 1.0 | -1.3%
CCOc1ccc(-c2cc(CCCC(=O)NCc3ccc(C)cc3)no2)cc1 | 71.9 | -2.8 | -14.7 | 61.3* | -1.0 | -1.5 | -9.1%
COc1ccc(C=C2CCc3ccccc3C2=O)cc1 | 11.7 | 1.6 | nt | 70.4* | -96.1 | 1.5 | 2.3%
N/C(=C\C(=O)c1cc(Cl)ccc1O)C(Cl)(Cl)Cl | -300.1 | 3.4 | -24.9 | 62.0* | 43.3 | 3.2 | -4.5%
CCOc1ccc(NC(=O)C(=O)N/N=C\c2ccc(CNS(=O)(=O)c3ccccc3)o2)cc1 | 0.3 | nt | 3.2 | 86.5* | -15.4 | nt | 8.9%
C(=C\c1ccc(C2[C@H]3CNC[C@@H]2N3Cc2ccccn2)cc1)/c1ccccc1 (stereo partly drawn) | nt | -0.4 | 9.2 | 58.9*! | 7.9 | 0.3 | -10.5%
COc1ccc(NC(=S)N=Nc2c(O)[nH]c3ccccc23)cc1 | 4.9 | 6.8 | 9.9 | 55.5* | 4.7 | 5.0 | -11.0%
COc1ccccc1N(C)S(=O)(=O)c1ccc(C(=O)Nc2ncc(C)s2)cc1 | 3.5 | -5.4 | -3.6 | 1.4 | 16.0 | 4.9 | nt
COC(=O)C[C@@H]1CC[C@@H]2[C@@H](COc3ccc(NC(=O)Nc4cccc(Cl)c4)cc3C(=O)N2C)O1 | 39.6[16.7 µM] | -0.8 | -0.8 | 76.9* | 15.4 | -2.0 | 13.8%
CNC[C@H]1OCCCC[C@H](C)Oc2ccc(NC(=O)Nc3ccccc3)cc2C(=O)N([C@H](C)CO)C[C@@H]1C | 16.4[16.7 µM] | nt | -8.0 | -12.8 | -8.6 | -0.8 | nt
CC(=O)N(C1=C(N)C(=O)c2ccccc2C1=O)C(C)C | 5.9 | -9.3 | 6.1 | -29.5 | 6.6 | -3.5 | nt
Nc1ccc(Oc2cccc(Oc3ccc(N)cc3)c2)cc1 | 31.3 | 4.2 | nt | 77.8* | 13.5 | -4.1 | 3.2%
COc1ccc(S(=O)(=O)N=Nc2c(O)[nH]c3ccccc23)cc1 | -41.9 | 6.2 | nt | 53.3* | 13.6 | -3.9 | -7.0%

Source: PubChem
